{"source": "the RNAGym collection of RNA variant scans (doi:10.1126/science.aae0568)", "parents": {"B1": {"name": "tRNA (parent)", "chain": "GUUCCGUUGGCGUAAUGGUAACGCGUCUCCCUCCUAAGGAGAAGACUGCGGGUUCGAGUCCCGUACGGAACG"}}, "note": "Variants at the floor of the assay were thinned out."}
{"variants_of": "B1", "test": "yeast fitness relative to wild type (ratio to wild type); higher = fitter; tRNA-Arg(CCU), competitive growth, 37 C, YPD", "summary_of_the_method": "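Variants of the tRNA-Arg(CCU) gene, chemically synthesised with a 3% per-site mutation rate at 69 sites, were placed at the native genomic locus in Saccharomyces cerevisiae. The pooled strains were competed in YPD at 37°C for 24 hours in six parallel replicates. Gene amplicons from the start population and from each end population were read by 100-nucleotide paired-end sequencing. Darwinian fitness relative to wild type came from changes in genotype frequencies; genotypes needed ≥ 100 starting reads, and estimates < 0.5 were set to 0.5.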"}
{"variant": "C5U A21G U26A", "yeast fitness": 0.738}
{"variant": "C5U A14G C46G A65U", "yeast fitness": "≤ 0.5"}
{"variant": "C5U A14G U28C U64C", "yeast fitness": "≤ 0.5"}
{"variant": "C5G U26G", "yeast fitness": 0.625}
{"variant": "C5U A20G A43G A65U", "yeast fitness": "≤ 0.5"}
{"variant": "C5U A20C A69U", "yeast fitness": 0.771}
{"variant": "C5G U28G", "yeast fitness": 0.699}
{"variant": "C5U A65C G67C", "yeast fitness": 0.566}
{"variant": "C5U A15G A70U", "yeast fitness": 0.696}
{"variant": "C5U A45C G58C", "yeast fitness": 0.977}
{"variant": "C5U A20U U26A C34U C49A A57C C62U", "yeast fitness": "≤ 0.5"}
{"variant": "C5U C11G C24U A42C G67A", "yeast fitness": "≤ 0.5"}
{"variant": "C5U A20C C31A C34G A57G A65U", "yeast fitness": 0.593}
{"variant": "C5U A37U A42U U59A", "yeast fitness": 0.537}
{"variant": "C5U A14U C55G A65G", "yeast fitness": 0.566}
{"variant": "C5U A21G C24G U28G", "yeast fitness": "≤ 0.5"}
{"variant": "C5U A42G C49U A65C", "yeast fitness": "≤ 0.5"}
{"variant": "C5U A40G A43G C55U", "yeast fitness": "≤ 0.5"}
{"variant": "C5G U47C C61A G68U", "yeast fitness": "≤ 0.5"}
{"variant": "C5U A15C A21U", "yeast fitness": "≤ 0.5"}
{"variant": "C5U C11A A40G C55A C66A", "yeast fitness": "≤ 0.5"}
{"variant": "C5G U28A A57C C66G", "yeast fitness": "≤ 0.5"}
{"variant": "C5U A40G", "yeast fitness": 1.01}
{"variant": "C5U A40U", "yeast fitness": 0.833}
{"variant": "C5G U32C G38C", "yeast fitness": 0.534}
{"variant": "C5U A14U G48A C66U", "yeast fitness": "≤ 0.5"}
{"variant": "C5G U28C A70G", "yeast fitness": 0.641}
{"variant": "C5U A14U C49G A65U", "yeast fitness": "≤ 0.5"}
{"variant": "C5U A42G A45G C55G", "yeast fitness": "≤ 0.5"}
{"variant": "C5G U32A C34U", "yeast fitness": "≤ 0.5"}
{"variant": "C5U C11U A21G C24G A42U A43C U53G A57C", "yeast fitness": "≤ 0.5"}
{"variant": "C5U A37U A65G", "yeast fitness": 0.57}
{"variant": "C5U A14C C31A A40U C60A", "yeast fitness": "≤ 0.5"}
{"variant": "C5U A36G C49U A69C", "yeast fitness": "≤ 0.5"}
{"variant": "C5U A65U A69U", "yeast fitness": 0.623}
{"variant": "C5U A14C C24U A36G A70U", "yeast fitness": "≤ 0.5"}
{"variant": "C5U A15U C29U C31U C34U", "yeast fitness": 0.519}
{"variant": "C5U A20U G23C C31U U54C", "yeast fitness": "≤ 0.5"}
{"variant": "C5G U47A C62G G63A", "yeast fitness": "≤ 0.5"}
{"variant": "C5G U47C A65C", "yeast fitness": 0.558}
{"variant": "C5U A14G U26C C30U A42C C61U", "yeast fitness": "≤ 0.5"}
{"variant": "C5U A43U C49U C66U", "yeast fitness": "≤ 0.5"}
{"variant": "C5U A20C C66U", "yeast fitness": 0.616}
{"variant": "C5U A20C C66A", "yeast fitness": 0.51}
{"variant": "C5U A21U C30G C60G A70C", "yeast fitness": "≤ 0.5"}
{"variant": "C5U A42C C66U", "yeast fitness": 0.793}
{"variant": "C5U A15C A36U A65C", "yeast fitness": "≤ 0.5"}
{"variant": "C5U A65U G68C", "yeast fitness": 0.541}
{"variant": "C5U A36U A65U", "yeast fitness": 0.712}
{"variant": "C5U A14G C33U G50C C55U A57G", "yeast fitness": "≤ 0.5"}
{"variant": "C5U A45C U53G", "yeast fitness": 0.574}
{"variant": "C5U A69U", "yeast fitness": 0.972}
{"variant": "C5U A20U C62A G67A A70G", "yeast fitness": 0.747}
{"variant": "C5U A43C A69C", "yeast fitness": 0.802}
{"variant": "C5G U54C G56A", "yeast fitness": 0.729}
{"variant": "C5U A20U C30U C46U U47G", "yeast fitness": "≤ 0.5"}
{"variant": "C5U A21G A42U G50C", "yeast fitness": "≤ 0.5"}
{"variant": "C5U C11U A15G C34U G44C U47G", "yeast fitness": "≤ 0.5"}
{"variant": "C5U A20U G67A A70G", "yeast fitness": 0.933}
{"variant": "C5G U47A C55A", "yeast fitness": 0.637}
{"variant": "C5U C11G", "yeast fitness": 0.597}
{"variant": "C5U A14C C46G", "yeast fitness": 0.561}
{"variant": "C5U A14C C46A", "yeast fitness": 0.548}
{"variant": "C5U A20G U47C", "yeast fitness": "≤ 0.5"}
{"variant": "C5U A20C A43G", "yeast fitness": 0.658}
{"variant": "C5U A37U G56C", "yeast fitness": 0.686}
{"variant": "C5U A21G C24A A42C G63A", "yeast fitness": "≤ 0.5"}
{"variant": "C5U A37G A43C C46U C62U", "yeast fitness": "≤ 0.5"}
{"variant": "C5G U59G", "yeast fitness": 0.62}
{"variant": "C5G U59C", "yeast fitness": 0.852}
{"variant": "C5G U26C G44A", "yeast fitness": 0.529}
{"variant": "C5U A20G C31G U47C G48C", "yeast fitness": "≤ 0.5"}
{"variant": "C5U C11G C31U G41C U54G", "yeast fitness": 0.746}
{"variant": "C5U A21G C24A A42C", "yeast fitness": "≤ 0.5"}
{"variant": "C5U A45C", "yeast fitness": 1.06}
{"variant": "C5G U47C C61G", "yeast fitness": 0.519}
{"variant": "C5G U35G A37G", "yeast fitness": 0.536}
{"variant": "C5U A43G A45G", "yeast fitness": 0.669}
{"variant": "C5U A20U U26A A65C G67C", "yeast fitness": "≤ 0.5"}
{"variant": "C5U A21U A57U C60A G68C", "yeast fitness": 0.566}
{"variant": "C5U A20U A45U", "yeast fitness": 0.582}
{"variant": "C5U A20C G68C", "yeast fitness": 0.542}
{"variant": "C5G U35A A36C C55A", "yeast fitness": "≤ 0.5"}
{"variant": "C5U C11A A69U", "yeast fitness": "≤ 0.5"}
